Assay outcomes: PubChem, several laboratories
EBI2 block – EBI2 receptor antagonists, beta-arrestin recruitment, primary screen, cell-based, luminescence, 7a,25-OHC stimulation, uHTS; AID 651636, 2012; 7a,25-OHC stimulated; G-protein coupled receptor 183 (Homo sapiens), P32249; 0.81% of 360,000 active; inhibition, % at 5 µM; in the data active = inhibition above about 38%;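 note: enzyme fragment complementation signal reports receptor beta-arrestin coupling in cells; 0% = agonist plus DMSO wells and 100% = wells without agonist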
CXCR6 inh – CXCR6 receptor inhibitors, primary screen, cell-based, beta-arrestin, luminescence, CHO-K1 PathHunter, 1536-well | 0.36% of 360,000 active | inhibition, % at 20 µM | AID 602244, 2012; in the data active = inhibition above about 34%, passing the limit was not always enough;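 note: antagonist mode with CXCL16 agonist at 10 nM final; 0% = 10 nM CXCL16 with DMSO and 100% = unstimulated wells without agonist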
Target sequence (O00574 whole entry, looked up): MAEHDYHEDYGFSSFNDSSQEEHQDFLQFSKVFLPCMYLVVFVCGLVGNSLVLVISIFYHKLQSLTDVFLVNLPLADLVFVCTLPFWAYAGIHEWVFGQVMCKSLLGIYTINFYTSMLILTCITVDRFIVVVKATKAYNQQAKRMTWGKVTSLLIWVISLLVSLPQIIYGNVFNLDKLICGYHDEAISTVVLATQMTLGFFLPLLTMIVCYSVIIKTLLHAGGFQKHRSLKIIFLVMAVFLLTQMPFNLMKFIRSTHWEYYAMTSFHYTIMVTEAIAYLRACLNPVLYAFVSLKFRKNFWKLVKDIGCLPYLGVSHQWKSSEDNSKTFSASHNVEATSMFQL
APJ ag – agonists of human apelin receptor APJ, primary screen, CHO-K1 cells, PathHunter beta-arrestin, luminescence | P35414 | 0% DMSO wells, 100% apelin | activation, % at 20 µM | 0.11% of 330,000 active;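 active = activation more than six SD over the plate average, tested at 20 µM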;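 note: 0% = DMSO alone and 100% = apelin-13 at 10 nM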
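Assay system – PathHunter CHO-K1 APJ (AGTRL-1) beta-arrestin reporter cells · Compound – one dose, 20 µM compound, 1% DMSO · Timing – compound 90 min 25 °C, reagent 1 h · Measured by – luminescence from split beta-galactosidase complementation, Galacton Star/Emerald II substrate · Measure – beta-arrestin recruitment to APJ as agonist activity, luminescent signal · Benchmarks – DMSO vs Apelin-13 10 nM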
APJ antag – antagonists of human apelin receptor APJ, primary screen, CHO-K1 cells, beta-arrestin complementation, luminescence. P35414. inhibition, % at 20 µM. 0.32% of 330,000 active;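 active = inhibition above about 40% at 20 µM, limit read from the data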;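 note: cells challenged with 10 nM apelin-13 agonist together with compound; plate controls were apelin-13 plus DMSO wells for no effect and DMSO wells lacking apelin-13 for full effect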
m5-HT2A agonist – mouse Htr2a agonists via beta-arrestin recruitment, primary screen, cell-based, luminescence. 5-hydroxytryptamine receptor 2A (Mus musculus), P35363. CHO-K1 mHTR2A beta-arrestin complementation; percent of 30 µM serotonin response. activation, % at 7.6 µM. 0.66% of 360,000 active;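 active = activation above a run cutoff, the mean activation of all tested compounds plus 3 SD, cut at about 14% in these data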;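 note: 0% = plate median of compound wells and 100% = 30 µM serotonin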
CCR6 antagonist – CCR6 receptor antagonists, primary screen, cell-based, CHO-K1, luminescence, beta-arrestin, uHTS; CHO-K1 CCR6 PathHunter beta-arrestin, CCL20-stimulated; inhibition, % at 20 µM; 0.49% of 340,000 active; AID 493098, 2011;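 active = compounds whose inhibition of the agonist-driven luminescence signal at 20 µM reaches about 50%, limit read from the data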;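 note: cells stimulated with CCL20 at 14 nM final; plate controls were DMSO with CCL20 for no effect and DMSO without agonist for full effect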
OPRM1 ag – OPRM1 agonists via beta-arrestin recruitment, confirmation, counter-screen for mouse HTR2A agonist project, cell-based, luminescence, single concentration; activation, % at 9.3 µM; U2OS OPRM1 beta-arrestin PathHunter; DMSO 0%, DAMGO 9.3 µM 100%; AID 624380, 2012; shares compounds with m5-HT2A agonist; 5.3% of 2,300 active;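 active = mean activation above the mean of DMSO-only wells plus 3 SD, cut at about 0.5% in these data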
m5-HT2A ag conf – mouse HTR2A agonists, beta-arrestin recruitment, confirmation, cell-based, luminescence, CHO-K1 PathHunter, triplicate; shares compounds with m5-HT2A agonist; DMSO 0%, 30 µM serotonin 100%; activation, % at 7.6 µM; 19% of 2,300 active;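 active = mean activation across triplicates above the hit threshold derived in the original primary screen, cut at about 15% in these data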
* = called active by the depositor; / = no result shown. This is a sample that favours compounds with a hit; in the whole collection about 2.1% have one here.

SMILES	EBI2 block	CXCR6 inh	APJ ag	APJ antag	m5-HT2A agonist	CCR6 antagonist	OPRM1 ag	m5-HT2A ag conf
O=C(NCc1cccc(F)c1)Nc1nnc([C@@H]2C[C@H](O)[C@@H](CO)O2)s1	-3	1	/	/	0	/	/	/
OCCN1CCN(CC(O)COCCOc2ccc(Br)cc2)CC1 (stereo not given)	-25	7	-2	15	-6	-9	/	/
CC(=O)Nc1cc(-c2ccc(N(C)C)cc2)cn2c(-c3ccc(F)c(Cl)c3)cnc12	30	4	/	/	6	/	/	/
O=c1cc(C(F)(F)F)nc(SCc2cccc3ccccc23)[nH]1	-5	3	-1	-17	18*	7	-1	5
CCCN(CCO)Cc1cccc(Br)c1	3	1	-4	8	3	3	/	/
Cc1cccc(NS(=O)(=O)c2ccc(NC(=O)N3CCCCC3)cc2)c1	-8	-6	7	-5	15*	5	0	-4
CN(C)c1ccc(C=c2c3ccccc3n3c2cc(-c2ccc(Cl)cc2)[n+]3C)cc1	-4	19	/	/	-5	36	/	/
COc1ccc(C(=O)c2oc3nc(C)cc(C)c3c2N)cc1	4	-9	3	7	4	4	/	/
Clc1ccc(/C=N/NC2=Nc3cccc4cccc2c34)cc1	29	2	-1	0	15*	11	0	2
O=C1C=C(c2ccc(C(=O)O)cc2)C[C@@H](c2ccc3c(c2)OCO3)C1	-6	3	-2	-2	6	10	/	/
CCCn1nnc(NC(=S)NC(=O)Cc2ccccc2)n1	-2	26	-5	25	-4	43	/	/
CN(C)c1ccc(C(C(=O)NCc2ccccc2)N(Cc2cccnc2)C(=O)c2snc(C(N)=O)c2N)cc1 (stereo not given)	-19	-5	1	-25	19*	4	-1	-1
COc1cccc(COC(=O)C(Cc2ccccc2)NC(=O)c2ccco2)c1 (stereo not given)	1	-7	/	/	17*	/	0	9
CC1CCN(c2ncnc3nc[nH]c23)CC1	-9	-2	-3	-54	25*	4	0	1
Cc1ccc(Oc2ncccc2NC(=O)CCCC(=O)O)c2c1CCC2	-10	-15	3	-10	-1	-3	/	/
CCCc1cc(=O)[nH]c(SCC(=O)NC(=O)OCC)n1	-6	-4	-4	5	3	-2	/	/
COc1cc(/C=N\NC(=O)c2ccc(C)nc2)ccc1OC(=O)c1ccc2c(c1)OCO2	-6	-4	-2	2	12	2	/	/
CC(C)NC(=O)C1(C)CN(S(C)(=O)=O)CC(=O)N1C1CCN(Cc2ccccc2)CC1 (stereo not given)	6	/	/	/	27*	/	0	-2
COc1cccc(CN2CCN(c3ncccn3)CC2)c1	-6	3	0	16	36*	9	0	113*
COc1ccc(-c2cc(C(=O)N3CCN(Cc4ccccc4)CC3)no2)cc1OC	-18	-12	-2	-27	-2	-8	/	/
CC(=O)c1c(C)[nH]c(C(=O)OC2CCOC2=O)c1C (stereo not given)	2	-8	2	21	5	3	/	/
Cc1oc(-c2ccc(Cl)cc2)nc1CS(=O)CC(=O)NCCCN1CC(C)CC(C)C1 (stereo not given)	-3	-5	-2	7	6	21	/	/
Cc1cc(OC(C)C(=O)NCC2CCCO2)cc(C)c1Cl (stereo not given)	6	3	-2	18	15*	10	-1	-4
CCOC(=O)c1sc(NC(=O)c2ccc(C)o2)nc1C	1	3	-9	7	0	4	/	/
COc1ccccc1N1CCN(C(=O)COc2ccc(S(=O)(=O)NC(C)C)cc2)CC1	-5	-2	-1	-11	15*	2	-1	-2
CC(=O)Nc1ccc2nc(SCC(=O)N3CCOCC3)sc2c1	3	3	-3	25	-2	8	/	/
CCn1cc(CN2CCC(C(=O)Nc3ccc(Oc4ccccc4F)cc3)CC2)cn1	-17	-11	/	/	15*	/	-1	-6
